Assay results from BindingDB's records for doi:10.1021/acsmedchemlett.6b00438 (Rhône-Poulenc Rorer, 2017).

Columns and labels:
[1] = target: Phosphatidylinositol 3-kinase regulatory subunit alpha/4,5-bisphosphate 3-kinase catalytic subunit delta isoform (Homo sapiens, UniProt P27986+O00329); experiment: Inhibition of full length recombinant human N-terminal His6-tagged PI3K p110delta/human p85alpha expressed in baculovirus infected sf21 cells using PIP2 as substrate preincubated for 30 mins followed by substrate addition by HTRF assay
[2] = target: T1, Phosphatidylinositol 4,5-bisphosphate 3-kinase catalytic subunit delta isoform (Homo sapiens, UniProt O00329); experiment: Inhibition of PI3Kdelta in human THP1 cells assessed as reduction in MCSF-stimulated akt phosphorylation at Thr308 preincubated for 30 mins followed by MCSF stimulation for 3 mins by ELISA
T1 sequence (O00329 whole entry): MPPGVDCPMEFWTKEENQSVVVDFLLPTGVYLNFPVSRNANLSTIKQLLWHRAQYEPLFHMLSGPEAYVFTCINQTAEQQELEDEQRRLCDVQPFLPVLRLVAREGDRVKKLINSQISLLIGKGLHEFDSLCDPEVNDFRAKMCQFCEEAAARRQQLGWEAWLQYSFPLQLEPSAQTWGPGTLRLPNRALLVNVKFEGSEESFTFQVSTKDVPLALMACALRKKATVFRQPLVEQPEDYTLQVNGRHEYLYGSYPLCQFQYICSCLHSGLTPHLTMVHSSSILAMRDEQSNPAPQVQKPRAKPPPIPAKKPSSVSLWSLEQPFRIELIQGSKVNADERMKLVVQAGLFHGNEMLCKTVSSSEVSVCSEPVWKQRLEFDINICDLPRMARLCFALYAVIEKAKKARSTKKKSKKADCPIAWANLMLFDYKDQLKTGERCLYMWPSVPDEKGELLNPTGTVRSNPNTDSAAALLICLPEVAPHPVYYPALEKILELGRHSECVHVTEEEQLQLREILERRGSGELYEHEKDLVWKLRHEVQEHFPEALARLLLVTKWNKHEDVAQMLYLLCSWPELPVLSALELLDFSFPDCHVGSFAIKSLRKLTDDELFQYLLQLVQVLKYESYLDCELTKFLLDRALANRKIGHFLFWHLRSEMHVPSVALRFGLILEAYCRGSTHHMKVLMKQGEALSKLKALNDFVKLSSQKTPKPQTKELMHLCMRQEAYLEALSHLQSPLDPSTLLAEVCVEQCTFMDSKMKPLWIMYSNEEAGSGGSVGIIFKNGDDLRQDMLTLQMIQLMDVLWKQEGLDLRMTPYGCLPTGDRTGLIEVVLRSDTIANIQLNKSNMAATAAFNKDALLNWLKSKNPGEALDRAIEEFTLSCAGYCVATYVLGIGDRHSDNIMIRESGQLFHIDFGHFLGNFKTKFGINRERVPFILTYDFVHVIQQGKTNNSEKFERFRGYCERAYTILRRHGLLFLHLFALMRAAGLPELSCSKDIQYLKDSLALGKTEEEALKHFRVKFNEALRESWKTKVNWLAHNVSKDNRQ
Procedure, shortened: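 THP-1 cells exposed to compound for 30 min, then stimulated with MCSF at EC80 for 3 min; lysates assayed by ELISA for pAkt (Thr308).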

Phosphatidylinositol 3-kinase regulatory subunit alpha/4,5-bisphosphate 3-kinase catalytic subunit delta isoform, sequence (P27986 whole entry, one chain of several, canonical isoform): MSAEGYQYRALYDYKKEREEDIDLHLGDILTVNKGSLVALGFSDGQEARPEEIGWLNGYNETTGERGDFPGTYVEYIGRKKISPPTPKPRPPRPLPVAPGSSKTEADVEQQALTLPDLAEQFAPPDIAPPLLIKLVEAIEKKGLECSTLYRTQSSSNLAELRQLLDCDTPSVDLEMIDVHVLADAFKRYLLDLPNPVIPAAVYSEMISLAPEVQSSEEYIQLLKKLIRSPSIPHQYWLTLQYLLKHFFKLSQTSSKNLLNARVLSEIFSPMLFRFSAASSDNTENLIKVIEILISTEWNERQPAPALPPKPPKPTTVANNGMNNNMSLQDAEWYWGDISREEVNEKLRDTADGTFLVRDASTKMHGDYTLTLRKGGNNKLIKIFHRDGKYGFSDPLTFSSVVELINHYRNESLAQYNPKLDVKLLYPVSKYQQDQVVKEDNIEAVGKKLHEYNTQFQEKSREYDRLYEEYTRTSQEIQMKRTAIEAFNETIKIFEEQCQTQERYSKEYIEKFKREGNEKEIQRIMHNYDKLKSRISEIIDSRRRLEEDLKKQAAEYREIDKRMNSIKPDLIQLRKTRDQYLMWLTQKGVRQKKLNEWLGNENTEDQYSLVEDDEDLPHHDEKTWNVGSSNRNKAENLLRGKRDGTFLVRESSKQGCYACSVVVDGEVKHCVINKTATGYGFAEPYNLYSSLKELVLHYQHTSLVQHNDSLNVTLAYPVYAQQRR

N#Cc1c(N)ncnc1NC(CC(F)(F)F)c1nn2cccc2c(=O)n1-c1ccccc1 (configuration not stated)
IC50 [1]: 0.017 µM
IC50 [2]: 0.051 µM
